This is one part of a sample in which hits are shown more often than they occur.
Myeloid diff MLP – compounds promoting myeloid differentiation; ER-HoxA9 myeloid progenitors, lysozyme-GFP differentiation, flow cytometry; calls only at 10 µM; actives 1% (n = 360,000);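 active = normalized GFP-positive differentiation at or above the plate's own cutoff, the solvent-only control mean plus 3 SD; inconclusive = no clear call, values can overlap the other calls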;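 also: cells exposed to compound for four days before flow analysis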
ABCB6 inh MLPCN – blocks the human ABCB6 transporter | actives 0.19% (n = 360,000) | AID 602162 | Q9NP58 | K562-ABCB6 porphyrin accumulation, flow cytometry, 1 h; active compounds read low | fluorescence ratio to DMSO, % at 10 µM;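 active = fluorescence ratio to DMSO below 75%, the collection mean minus 3 SD; inconclusive = too few cells collected in the well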;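 also: signal is porphyrin accumulated inside mitochondria; 100% equals median channel fluorescence of DMSO control wells; lower ratio means ABCB6 inhibition with less porphyrin fluorescence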
Xi reactivation – X-chromosome reactivation activator; XiGFP mouse fibroblasts, % GFP-positive cells imaging, 3 d; cells co-treated with 5-aza-dC sensitizer; scaled so ellipticine positive control = 100%; activation, % at 7.58 µM; actives 0.055% (n = 360,000); AID 743238;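 active = mean normalized replicate activation at least 10% and every replicate at or above 10%; inconclusive = only one of the two criteria met; inactive = mean below 10% and not all replicates reach 10%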;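 also: 0% = median of on-plate neutral control wells and 100% = ellipticine 6 µM median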
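Material: XiGFP fibroblasts, SV40-immortalized. Buffer or medium: DMEM plus 5-aza-dC sensitizer. Compound: single concentration per compound, delivered by pin transfer. Times: 3 days compound exposure. Controls: ellipticine 6 µM.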
Myeloid diff – compounds promoting myeloid differentiation; shares compounds with Myeloid diff MLP; ER-HoxA9 myeloid progenitors, GFP/Mac1 double-positive flow; calls only; actives 2% (n = 2,300); AID 651706;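 active = share of green or green-and-red cells above 9 and 9% in run 1 or 4 and 3% in run 2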
GFP autofluor – compound fluorescence in myeloid differentiation counter-screen; shares compounds with Myeloid diff MLP; ER-HoxA9 myeloid progenitors, no estrogen, GFP autofluorescence flow cytometry; vehicle wells 0%, positive control 100%; fluorescence response, % (no concentration beside the values); actives 7.4% (n = 2,300);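 active = over 5% cells positive for green fluorescent reporter, or over 2% positive for both it and APC stain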;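 also: range taken on the double positive population between DMSO and positive control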
* hit, by the source's call; i = inactive; ? = inconclusive; . = not tested or not shown; + = active, no number.

SMILES | Myeloid diff MLP | ABCB6 inh MLPCN | Xi reactivation | Myeloid diff | GFP autofluor
Cc1cc(=O)n(CNC(=O)c2ccccc2)c(=S)[nH]1 | i | 90 | . | i | 3
CCN(C(=O)CSc1nnc2ccccn12)c1c(N)n(Cc2ccccc2)c(=O)[nH]c1=O | i | 103 | 0 | . | .
C[C@H]1CN([C@@H](C)CO)C(=O)c2cc(-c3cncnc3)cnc2O[C@@H]1CN(C)C(=O)Nc1ccc2c(c1)OCO2 | . | . | 0 | . | .
COc1cc(OC)c(OC)cc1/C=N/NC(=O)c1ccc(CSc2nc(C)cc(C)n2)cc1 | + | 96 | 0 | i | 0
CN(C)S(=O)(=O)N1C(=O)c2ccccc2C1=O | i | 98 | 0 | . | .
Cc1oc(-c2ccccc2F)nc1CS(=O)(=O)CC(=O)NC1CCCC1 | i | 89 | 0 | . | .
Cc1cc(C)cc(NC(=S)NCC2CCCO2)c1 (stereo not given) | i | 96 | . | i | 0
C/C=C/c1ccc2c(c1)[C@H]1[C@H](CCN1C(=O)c1ccc(F)cc1)[C@H](CO)N2 | . | . | 0 | . | .
CC(C)NC(=O)Nc1ccc2c(c1)C(=O)N([C@@H](C)CO)C[C@@H](C)[C@H](CN(C)C(=O)CCCN(C)C)OCCCC[C@@H](C)O2 | . | . | 0 | . | .
CCCNC(=O)c1ccccc1NC(=O)c1ccccc1N(C)S(C)(=O)=O | i | 100 | . | . | .
O=C(CSc1nnc(-c2ccccc2Br)o1)N1CCN(C(=O)c2ccco2)CC1 | i | 101 | . | i | 0
O=C(CCCn1c(=S)[nH]c2cc3c(cc2c1=O)OCO3)N1CCN(c2ncccn2)CC1 | i | 105 | . | i | 0
CN(C[C@@H]1[C@@H](c2ccccc2)[C@H](CO)N1C(=O)c1ccccc1)C(=O)C1CC1 | . | . | 0 | . | .
N#C/C(=C\c1cc(Cl)cc(Cl)c1O)C(=O)NC1CCCCC1 | i | 102 | . | i | 0
C[C@@H]1CN([C@H](C)CO)C(=O)c2cccc(NC(=O)c3ccncc3)c2O[C@H]1CN(C)Cc1ccc(-c2ccccc2)cc1 | . | . | 0 | . | .
CCCOn1nnnc1-c1ccccc1 | i | 99 | . | i | 0
C[C@@H]1C/C=C\C[C@H](c2ccc3c(c2)OCO3)NC(=O)[C@@H](c2ccccc2)CC(=O)N1 | . | . | 0 | . | .
C=CCc1c(C)nc(-c2ccccc2)nc1N/N=C/c1ccccc1 | i | 108 | 0 | . | .
COc1cccc(-c2csc(NC(=O)Oc3ccccc3)n2)c1 | i | 91 | . | i | 0
NC(=O)C[n+]1cccc2ccccc21 | i | 102 | . | . | .
Cc1ccc(S(=O)(=O)N(C)C[C@@H]2Oc3ccc(NC(=O)NC4CCCCC4)cc3CC(=O)N([C@H](C)CO)C[C@@H]2C)cc1 | . | . | 0 | . | .
COc1cc(NS(=O)(=O)c2ccc(NC(=S)NC(=O)c3ccc(F)cc3)cc2)nc(OC)n1 | i | 97 | 0 | . | .
NNC(=O)COc1ccc(-c2nccc(-c3ccc(F)cc3)n2)cc1 | i | 96 | 0 | i | 0
Nc1ccccc1NC(=O)c1ccccc1 | i | 98 | . | . | .
Cc1nc2cc(Oc3nc(NCCN(C)C)nc4ccsc34)ccc2s1 | + | 94 | 0 | i | 0
SMILES | Myeloid diff MLP | ABCB6 inh MLPCN | Xi reactivation | Myeloid diff | GFP autofluor
Cc1noc(C)c1S(=O)(=O)Nc1ccc2c(c1)C(=O)N([C@@H](C)CO)C[C@@H](C)[C@H](CN(C)C(=O)Nc1cccc3ccccc13)OCCCC[C@@H](C)O2 | . | . | 0 | . | .
C[C@H]1CN([C@@H](C)CO)C(=O)c2cc(C#CC(C)(C)O)cnc2O[C@@H]1CN(C)C(=O)C1CCCCC1 | . | . | 0 | . | .
COc1cccc(NC(=O)N[C@H]2C=C[C@H](CC(=O)NCc3ccccn3)O[C@H]2CO)c1 | . | . | 0 | . | .
CO[C@@H]1CN(C)C(=O)c2cc(NC(=O)NC(C)C)ccc2OC[C@@H](C)N(C(=O)CC2CC2)C[C@@H]1C | . | . | -1 | . | .
C#CC(=O)N(c1ccc(OC)cc1OC)C(C(=O)NC1CCCC1)c1cccs1 (stereo not given) | . | 99 | 0 | . | .
CC1=C(C(=O)OCc2ccc3c(c2)OCO3)C(c2ccc(F)cc2)NC(=O)N1 (stereo not given) | + | 93 | . | i | 0
CC[C@@H]1CC=CC[C@H](C)Oc2ccccc2C(=O)N(C)[C@@H](C(C)C)C(=O)N1 (mixture of isomers) | . | . | 0 | . | .
O=c1c2ccccc2nc2ccc(NCc3ccco3)nn12 | i | 103 | . | . | .
CC[C@H](C)[C@@H](CNC)NC[C@@H](Cc1ccc(O)cc1)NCC(C)(C)C | i | 100 | 1 | . | .
